Shown are actives, neighbours in structure and some others; about 12% of the full set was active somewhere.
Rad51 HR inh = human RAD51 strand exchange inhibitors, primary screen, biochemical, fluorescence. DNA repair protein RAD51 homolog 1 (Homo sapiens), Q06609. hRad51 DNA strand exchange, fluorescence dequenching. inhibition, % at 10 µM. 0.085% of 200,000 active. AID 1385, 2008;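 active = inhibition above 40% at the single screening dose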;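 also: 0% = DMSO control wells and 100% = blanks with heterologous ssDNA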
Target sequence (Q06609 whole entry, looked up): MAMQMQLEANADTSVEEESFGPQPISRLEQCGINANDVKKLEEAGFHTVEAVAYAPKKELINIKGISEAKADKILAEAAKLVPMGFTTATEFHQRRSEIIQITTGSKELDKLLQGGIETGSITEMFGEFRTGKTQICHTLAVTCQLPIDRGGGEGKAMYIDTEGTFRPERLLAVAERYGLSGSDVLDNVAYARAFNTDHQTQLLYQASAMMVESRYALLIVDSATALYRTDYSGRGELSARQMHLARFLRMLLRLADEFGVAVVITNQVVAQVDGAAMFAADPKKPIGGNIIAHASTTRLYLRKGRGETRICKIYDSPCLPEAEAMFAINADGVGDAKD
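material = hRad51 filaments on single-stranded DNA | timing = filaments 15 min 37 °C, then compound 30 min | signal = FRET fluorescence dequenching, excitation 485 nm, emission 520 nm | benchmarks = control wells and blank wells on each plate | evaluation = percent inhibition relative to plate controls and blanks | compound = 10 µM final, single point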
Arbovirus anti = antivirals against arbovirus infection, primary screen, cell-based, full library, 10K replicate subset. arbovirus infection cell-based antiviral screen. inhibition, % at 10 µM. 0.37% of 200,000 active; in the data active = inhibition above about 30%
Wee1 degr inh = Wee1 degradation inhibitors, primary screen, cell-based, HeLa, Wee1K328M-luciferase, luminescence. reporter increase, % at 5 µM. Wee1-like protein kinase (Homo sapiens), P30291. HeLa Luc-Wee1K328M stability; 100% = proteasome inhibitor MG132 effect. 1.2% of 220,000 active;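 active = activation above the mean of all tested compounds plus 3 SD, set per screening run, cut at about 8.8% in these data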;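 also: cells exposed to compound for 20 h before luminescence read; 0% = DMSO alone and 100% = MG132 at 30 µM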
PKD1 inh = inhibitors of human PKD1 kinase, biochemical, fluorescence polarization; PKD1 kinase fluorescence polarization assay; Serine/threonine-protein kinase D1 (Homo sapiens), Q15139; inhibition, % (concentration not given with the values); 0.056% of 200,000 active
L major viab = Leishmania major promastigote growth inhibition, primary screen; Leishmania major promastigotes, resazurin fluorescence viability; inhibition, % at 10 µM; 9% of 200,000 active; AID 1063, 2008;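 also: promastigotes grown with compound for 44 hours at 28 °C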
CHOP inh = inhibitors of CHOP promoter induction, primary screen, cell-based, unfolded protein response, luciferase reporter; 3.8% of 220,000 active; CHO-K1 CHOP-promoter luciferase, tunicamycin-induced, 15-18 h; inhibition, % at 10 µM;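 active = compounds that reduced the stress-induced luciferase reporter signal by more than about 70% of percent inhibition, limit read from the data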;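 also: 0% = tunicamycin plus vehicle and 100% = wells without tunicamycin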
* = called active by the depositor; · = no result given. Rule as the data show it, unless noted: active = inhibition above about 50%; inactive = the rest.

SMILES | Rad51 HR inh | Arbovirus anti | Wee1 degr inh | PKD1 inh | L major viab | CHOP inh
c1ccc(CNCC2COc3ccccc3O2)cc1 (stereo unspecified) | 2.2 | -2.3 | 0.3 | -4.0 | 91.2* | 11.1
COc1cc(CNn2nnnc2N)cc(Br)c1OCc1c(Cl)cccc1Cl | 4.5 | 3.8 | -1.7 | -5.0 | 94.1* | 37.6
O=C(CSc1nnc(-c2ccc(F)cc2)c2ccccc12)Nc1ccccc1 | 8.3 | 4.7 | 10.1* | -3.3 | 33.3 | 40.8
Cc1ccc(-n2c(-c3ccncc3)n[nH]c2=S)c(C)c1 | · | -2.4 | -1.4 | 2.1 | -3.5 | -0.4
Cc1cc(C)cc(OCC(=O)Nc2ccc3c4c(cccc24)CC3)c1 | -4.3 | -1.5 | -0.9 | -13.6 | -2.8 | 64.7
CCOc1cc(CNCC(C)C)cc(Cl)c1OCc1ccccc1 | -6.4 | 1.0 | -2.2 | -1.5 | 89.2* | 59.6
Cc1cc(=O)oc2cc(Oc3ncccc3[N+](=O)[O-])ccc12 | -101.7 | 0.9 | -1.3 | -0.5 | -9.6 | 10.1
COCC1CCCN(C(=O)c2ccc(OC3CCN(Cc4ccccn4)CC3)cc2)C1 (stereo unspecified) | 4.7 | 6.8 | 5.3 | -0.1 | -3.7 | -3.2
CCCCN(C(=S)Nc1cccc(C)c1C)c1c(N)n(CCC)c(=O)[nH]c1=O | 12.8 | 4.3 | 0.8 | -7.8 | 12.4 | 1.8
O=C(CSc1nnc(-c2ccc(F)cc2)c2ccccc12)Nc1cccc(Cl)c1 | -8.3 | 10.2 | -0.5 | -5.3 | 10.0 | 38.3
CCOP(=O)(c1ccccc1)C(O)c1ccc(Br)cc1 (stereo unspecified) | · | 4.2 | 1.3 | 8.0 | -6.2 | 2.5
CCS(=O)(=O)N1CCN(C(C)CCc2ccccc2)CC1 (stereo unspecified) | -0.5 | -1.7 | 3.0 | 0.6 | 74.8* | 29.7
COCCn1nnnc1C(c1ccc(OC)cc1)N1CCC(C)CC1 (stereo unspecified) | 3.2 | 0.0 | 2.3 | -7.0 | -0.7 | 15.6
FC(F)(F)c1cc(-c2ccccc2)nc(N2CCCCC2)n1 | 5.2 | -4.9 | 3.7 | 1.8 | -4.6 | 20.5
Cc1cc(C)c2c(N)c(C(=O)c3ccc(Cl)cc3)sc2n1 | 12.0 | -18.4 | 0.9 | -1.1 | 70.6* | -7.6
COC(=O)c1sccc1N(C)S(C)(=O)=O | -4.8 | 3.2 | -0.3 | 9.0 | 0.0 | -6.8
COc1ccc(SCCC(=O)NCc2ccncc2)cc1 | 16.5 | · | 0.9 | · | · | 2.2
Fc1cccc(NC(=S)N2CCCC2)c1 | -7.4 | 4.2 | 0.1 | -1.9 | 63.3* | 0.8
O=C(CSc1nc2ccccc2c(=O)n1-c1ccc(Cl)cc1)c1ccco1 | 5.8 | -11.5 | 0.8 | -10.3 | -2.4 | 74.0*
CC(=O)Nc1ccc(NC(=O)C(C)OC(=O)C2CCN(S(=O)(=O)c3cccs3)CC2)cc1 (stereo unspecified) | · | · | -3.9 | · | · | 9.2
Cc1ccc(C(=O)OCCN(C)Cc2ccccc2)cc1 | 9.6 | -2.6 | 9.2* | 3.6 | -2.0 | -3.9
O=C(O)CCn1cc(/C=C2\NC(=S)N(c3ccccc3)C2=O)c(-c2ccc(Br)cc2)n1 | -3.1 | 13.8 | -4.5 | -5.6 | -2.8 | 6.0
CCCCC(=O)NS(=O)(=O)c1ccc(N=NN(CC)CC)cc1 | 5.2 | -1.3 | -1.0 | -1.3 | -6.2 | -8.0
CCC(C)(C)n1nnnc1C(c1cc(OC)ccc1OC)N1CCC(C(N)=O)CC1 (stereo unspecified) | -5.1 | 6.6 | -0.1 | -3.9 | -7.0 | -21.0
COc1ccc(C(=O)Nc2cccc(/C=C/c3nc4ccccc4c(=O)[nH]3)c2)cc1 | -0.5 | · | -0.6 | · | · | 91.4*
SMILES | Rad51 HR inh | Arbovirus anti | Wee1 degr inh | PKD1 inh | L major viab | CHOP inh
COc1ccc(S(=O)(=O)NC(C)C(=O)Nc2ccccc2C(F)(F)F)cc1 (stereo unspecified) | 93.6* | 4.3 | 2.3 | -8.6 | -1.7 | -11.9
CCCc1nc2oc3c(OC)ncnc3c2c2c1COC(C)(C)C2 | 3.3 | -0.4 | -1.4 | -0.2 | 11.8 | 81.9*
O/N=C/c1cc(Br)cc(Br)c1OCc1ccccc1 | 2.1 | -7.9 | -2.1 | -2.7 | -2.3 | 91.7*
N#Cc1nc(-c2ccc(Cl)cc2)oc1NCC1CCCO1 (stereo unspecified) | -1.0 | -7.2 | 10.6* | 2.2 | -3.1 | -6.6
O=C(c1cnn2c(C(F)(F)F)cc(-c3ccc(Br)cc3)nc12)N1CCOCC1 | -8.1 | 7.9 | 4.7 | -10.2 | 37.8 | 28.5
Cc1ccnc(NC(=O)C2CCN(S(=O)(=O)c3cccc4nonc34)CC2)c1 | -9.5 | 0.2 | -0.8 | -10.6 | 98.5* | 47.8
Cc1sc2ncn(CC(=O)N3CCOCC3)c(=O)c2c1-c1ccccc1 | 0.2 | 5.6 | -3.3 | 3.3 | -2.6 | 9.4
CC1CCN(S(=O)(=O)c2ccc(NC(=O)CN3CCN(c4ccccc4)CC3)cc2)CC1 | 5.7 | -10.5 | -0.4 | -3.0 | -5.8 | 53.1
O=C(NCCCN1CCOCC1)c1ccc(Br)cc1Br | 29.9 | 1.3 | -3.4 | -0.5 | 81.0* | 4.2
COC(=O)c1ccc(CN2CCN(CCc3ccccc3)C(CCO)C2)cc1 (stereo unspecified) | 6.0 | -13.9 | -0.4 | -9.5 | 91.3* | 6.7
Cc1ccc(-c2nnn(CC(=O)N3CCCc4ccccc43)n2)cc1 | -3.8 | 1.7 | -1.3 | -7.3 | -2.5 | 84.4*
Cc1ccccc1Cn1ccc(=NCc2ccccc2)cc1 | 3.2 | 5.5 | -4.0 | -5.1 | 100.4* | 4.0
CCC(C)NC(=O)c1cc2cc3ccc(OC)cc3nc2s1 (stereo unspecified) | 1.1 | -8.3 | 9.0* | 2.5 | 11.0 | 13.7
C/C=C/c1ccc(OCCCCOc2c(OC)cccc2OC)c(OC)c1 | · | 11.8 | 14.7* | -4.4 | 45.1 | 58.3
Cc1cccc(-n2c(SCc3cc(=O)n4c(C)cccc4n3)nc3[nH]ncc3c2=O)c1 | · | 9.0 | -1.4 | 3.6 | 96.5* | 18.3
Cc1ccc(NC(=S)NCC23C=CC(O2)C2C(=O)N(c4ccc(C)cc4)C(=O)C23)cc1 (stereo unspecified) | 0.5 | 8.5 | -2.6 | -6.3 | 91.7* | 18.8
Fc1cccc(CSc2nc3ncccc3[nH]2)c1 | -3.7 | -4.0 | -3.3 | 2.2 | -0.6 | -5.0
COc1cc(-c2ccc(NC(=O)NC3CC3)c(OC)c2)ccc1NC(=O)NC1CC1 | 13.5 | · | 0.7 | · | · | -7.8
CCOC(=O)c1ccc2ncc(C(=O)OCC)c(Nc3ccc(N4CCOCC4)cc3)c2c1 | 0.7 | -4.3 | 2.0 | 1.7 | 74.0* | 42.4

Screens deposited in PubChem BioAssay by several laboratories.
